Test results from ChEMBL document CHEMBL4400513, “Aurone derivatives as promising antibacterial agents against resistant Gram-positive pathogens” (Eur J Med Chem, 2019).
Converted amounts (≈) assume the structure as drawn. The source made the active and inactive calls. The calls are words filed in the database; no cut-off is given here.

Key:
[1] = system: Bacillus subtilis; experiment: Bactericidal activity against Bacillus subtilis in aerobic condition; format: functional, organism-based
How it was run: (§1)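 From the MIC plates, 10 µL from each well without growth was streaked onto agar suited to the organism and incubated under that organism's growth conditions. Colonies were then counted; MBC = lowest concentration allowing ≤1 colony, i.e. killing 99.9% of bacteria.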

[2] = system: Klebsiella pneumoniae; experiment: Bactericidal activity against Klebsiella pneumoniae in aerobic condition; format: functional, organism-based; how it was run: as §1
[3] = system: Shigella flexneri; experiment: Bactericidal activity against Shigella flexneri in aerobic condition; format: functional, organism-based
How it was run: (§2)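 MH broth; log-phase bacteria (OD600 ~0.6) diluted to ~10^5 bacteria/mL and exposed to two-fold serial dilutions (0–500 µM; 0.2% DMSO final as vehicle control) at 37 °C, aerobic, 18–24 h. MIC is the lowest concentration preventing visible growth (OD600). MBC is found by streaking 10 µL from no-growth wells onto agar; the MBC is the concentration where ≤1 colony grew. n = 3.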

[4] = system: Clostridium botulinum; experiment: Antimicrobial activity against Clostridium botulinum after 18 to 24 hrs in anaerobic condition by two-fold serial dilutions method; format: functional
[5] = system: Clostridioides difficile; experiment: Antimicrobial activity against Clostridium difficile after 18 to 24 hrs in anaerobic condition by two-fold serial dilutions method; format: functional
How it was run: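 Precultures in BHI broth at 37 °C in an anaerobic cabinet, grown to log phase (OD600 ~0.6), then seeded at ~10^5 bacteria/mL. Two-fold dilutions from 0 to 500 µM, 0.2% DMSO final as control. Plates incubated anaerobically at 37 °C for 18–24 h, OD600 read; MIC = lowest concentration giving no visible growth; independent triplicate.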

[6] = system: Citrobacter farmeri; experiment: Antimicrobial activity against Citrobacter farmeri after 18 to 24 hrs in aerobic condition by two-fold serial dilutions method; format: functional
How it was run: (§3)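 Colonies grown overnight (~16 h) in Mueller-Hinton broth at 37 °C, 200 rpm, diluted 1/100 and grown to log phase (OD600 ~0.6), then diluted to ~10^5 bacteria/mL. Exposed to 0 to 500 µM in 1:2 series (0.2% DMSO final control), aerobic, 37 °C, 18–24 h. OD600 read; MIC = lowest concentration without visible growth; n = 3.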

[7] = system: Penicillium verrucosum; experiment: Antifungal activity against Penicillium verrucosum after 2 to 5 days by two-fold serial dilutions method; format: functional
How it was run: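 Broth two-fold serial dilution MIC, 0 to 500 µM (1:2 steps), from 200 mM DMSO stocks; 0.2% DMSO final as vehicle control. Inoculum about 10^5 cells/mL. Strains maintained on potato dextrose agar and in RPMI medium. Plates held at room temperature for 2 to 5 days, OD600 read; MIC = lowest concentration preventing visible growth; independent triplicate.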

[8] = system: Bacillus subtilis; experiment: Antimicrobial activity against Nisin-resistant Bacillus subtilis after 18 to 24 hrs in aerobic condition by two-fold serial dilutions method; format: functional
How it was run: (§4)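 Strains grown on LB at 37 °C aerobically, then in Mueller-Hinton broth overnight at 200 rpm and brought to log phase (OD600 ~0.6). About 10^5 bacteria/mL exposed to two-fold serial dilutions 0–500 µM, DMSO 0.2% final as control. Aerobic incubation at 37 °C for 18–24 h; OD600 read; MIC = lowest concentration inhibiting visible growth. n = 3.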

[9] = system: Staphylococcus aureus; experiment: Antimicrobial activity against methicillin-resistant Staphylococcus aureus after 18 to 24 hrs in aerobic condition by two-fold serial dilutions method; format: functional; how it was run: as §4
[10] = system: Mycolicibacterium smegmatis; experiment: Antimicrobial activity against Mycobacterium smegmatis after 18 to 24 hrs in anaerobic condition by two-fold serial dilutions method; format: functional
[11] = system: Pseudomonas aeruginosa; experiment: Antimicrobial activity against Pseudomonas aeruginosa after 18 to 24 hrs in aerobic condition by two-fold serial dilutions method; format: functional; how it was run: as §3
[12] = system: Vibrio diabolicus; experiment: Antimicrobial activity against Vibrio diabolicus after 18 to 24 hrs in aerobic condition by two-fold serial dilutions method; format: functional; how it was run: as §3
[13] = system: Bacillus subtilis; experiment: Bactericidal activity against Nisin-resistant Bacillus subtilis in aerobic condition; format: functional, organism-based
[14] = system: Acinetobacter baumannii; experiment: Antimicrobial activity against Acinetobacter baumannii MRS after 18 to 24 hrs in aerobic condition by two-fold serial dilutions method; format: functional; how it was run: as §3
[15] = system: Helicobacter pylori; experiment: Antimicrobial activity against Helicobacter pylori after 18 to 24 hrs in anaerobic condition by two-fold serial dilutions method; format: functional
How it was run: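 Mueller-Hinton broth preculture grown to log phase (OD600 ~0.6), diluted to ~10^5 bacteria/mL. Serial 1:2 dilutions 0 to 500 µM, 0.2% DMSO final control. Incubated at 37 °C for 18–24 h under anaerobic conditions from a gas-pack system; OD600 read; MIC = lowest concentration without visible growth; triplicate.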

[16] = system: Aspergillus niger; experiment: Fungicidal activity against Aspergillus niger after 48 hrs; format: functional, organism-based
How it was run: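 A. niger in RPMI medium, two-fold serial dilutions 0–500 µM (0.2% DMSO final). Incubation at 35 °C for 48 h; OD600 read, MIC as the lowest concentration with no visible growth. Killing concentration determined by streaking 10 µL from no-growth wells on agar, where ≤1 colony grew. Triplicate.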

[17] = system: Acinetobacter baumannii; experiment: Antimicrobial activity against Acinetobacter baumannii after 18 to 24 hrs in aerobic condition by two-fold serial dilutions method; format: functional; how it was run: as §3
[18] = system: Escherichia coli; experiment: Antimicrobial activity against Escherichia coli MRS after 18 to 24 hrs in aerobic condition by two-fold serial dilutions method; format: functional; how it was run: as §3
[19] = system: Fusarium graminearum; experiment: Fungicidal activity against Fusarium graminearum; format: functional, organism-based
[20] = system: Citrobacter rodentium; experiment: Bactericidal activity against Citrobacter rodentium in aerobic condition; format: functional, organism-based; how it was run: as §1
[21] = system: Escherichia coli; experiment: Antimicrobial activity against Escherichia coli […] K88 after 18 to 24 hrs in aerobic condition by two-fold serial dilutions method; format: functional; how it was run: as §4
[22] = system: Penicillium verrucosum; experiment: Fungicidal activity against Penicillium verrucosum; format: functional, organism-based
How it was run: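 Filamentous fungi grown on potato dextrose agar and tested in RPMI medium with two-fold serial dilutions (0–500 µM, 0.2% DMSO final). Plates held at room temperature for 2 to 5 days, then OD600 read; MIC taken as the lowest concentration with no visible growth. The fungicidal endpoint is ≤1 colony after streaking 10 µL of no-growth wells on agar. n = 3.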

[23] = system: Lactococcus lactis; experiment: Bactericidal activity against Lactococcus lactis in aerobic condition; format: functional, organism-based; how it was run: as §1
[24] = system: Citrobacter farmeri; experiment: Bactericidal activity against Citrobacter farmeri in aerobic condition; format: functional, organism-based; how it was run: as §1
[25] = system: Vibrio alginolyticus; experiment: Bactericidal activity against Vibrio alginolyticus in aerobic condition; format: functional, organism-based; how it was run: as §2
[26] = system: Streptococcus thermophilus; experiment: Bactericidal activity against Streptococcus thermophilus in anaerobic condition; format: functional, organism-based
How it was run: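 S. thermophilus grown in BHI and brought to log phase (OD600 ~0.6). It is diluted to ~10^5 bacteria/mL and exposed to two-fold serial dilutions (0–500 µM, 0.2% DMSO final) at 37 °C in an anaerobic cabinet for 18–24 h. MIC read by OD600 as the lowest concentration with no visible growth. The MBC is the concentration where ≤1 colony grew after streaking 10 µL of no-growth wells on agar. Triplicate.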

[27] = system: Clostridium perfringens; experiment: Induction of cell membrane permeability in Clostridium perfringens assessed as membrane integrity after 240 mins in anaerobic condition by propidium iodide staining-based assay relative to control; format: functional
How it was run: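 Log-phase bacteria resuspended in PBS at about 10^9/mL with propidium iodide 60 µM final, mixed 1:1 with two-fold serial dilutions of compound. Fluorescence (ex 530/em 590 nm) recorded over 240 min at 37 °C anaerobically. Normalised to CTAB 300 µM or nisin at 5× MIC (100% permeabilization); DMSO as vehicle. Triplicate.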

O=C1/C(=C/c2ccccc2)Oc2cc(O)cc(O)c21
Activity [1]: Active
Activity [2]: Active
Activity [3]: Active
MIC [4]: 500 µM (≈ 127 µg/mL)
MIC [5]: 62.5 µM (≈ 15.9 µg/mL)
MIC [6]: > 500 µM
MIC [7]: > 500 µM
MIC [8]: 31.2 µM (≈ 7.95 µg/mL)
MIC [9]: 15.6 to 31.2 µM (≈ 3.97 to 7.95 µg/mL)
MIC [10]: > 500 µM
MIC [11]: > 500 µM
MIC [12]: > 500 µM
Activity [13]: Active
MIC [14]: > 500 µM
MIC [15]: 15.6 µM (≈ 3.97 µg/mL)
Activity [16]: Active
MIC [17]: > 500 µM
MIC [18]: > 500 µM
Activity [19]: Active
Activity [20]: Active
MIC [21]: > 500 µM
Activity [22]: Active
Activity [23]: Active
Activity [24]: Active
Activity [25]: Active
Activity [26]: Active
Activity [27]: inactive

COc1cc(/C=C2\Oc3cc(O)cc(O)c3C2=O)ccc1OCc1ccccc1
Activity [1]: Active
Activity [2]: Active
Activity [3]: Active
MIC [4]: 62.5 µM (≈ 24.4 µg/mL)
MIC [5]: 31.2 µM (≈ 12.2 µg/mL)
MIC [6]: > 500 µM
MIC [7]: > 500 µM
MIC [8]: 3.9 µM (≈ 1.52 µg/mL)
MIC [9]: 15.6 µM (≈ 6.09 µg/mL)
MIC [10]: > 500 µM
MIC [11]: > 500 µM
MIC [12]: > 500 µM
Activity [13]: Active
MIC [14]: > 500 µM
MIC [15]: 15.6 µM (≈ 6.09 µg/mL)
Activity [16]: Active
MIC [17]: > 500 µM
MIC [18]: > 500 µM
Activity [19]: Active
Activity [20]: Active
MIC [21]: > 500 µM
Activity [22]: Active
Activity [23]: Active
Activity [24]: Active
Activity [25]: Active
Activity [26]: Active
Activity [27]: 30%

O=C1/C(=C/c2ccc(F)cc2)Oc2cc(O)cc(O)c21
Activity [1]: Active
Activity [2]: Active
Activity [3]: Active
MIC [4]: 500 µM (≈ 136 µg/mL)
MIC [5]: 62.5 µM (≈ 17 µg/mL)
MIC [6]: > 500 µM
MIC [7]: > 500 µM
MIC [8]: 31.2 µM (≈ 8.51 µg/mL)
MIC [9]: 7.8 to 15.6 µM (≈ 2.12 to 4.25 µg/mL)
MIC [10]: > 500 µM
MIC [11]: > 500 µM
MIC [12]: > 500 µM
Activity [13]: Active
MIC [14]: > 500 µM
MIC [15]: > 500 µM
Activity [16]: Active
MIC [17]: > 500 µM
MIC [18]: > 500 µM
Activity [19]: Active
Activity [20]: Active
MIC [21]: > 500 µM
Activity [22]: Active
Activity [23]: Active
Activity [24]: Active
Activity [25]: Active
Activity [26]: Active
Activity [27]: inactive
